Results filed as inconclusive are left out.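 The calls were made as follows, unless noted: active = RAM network inhibition above 8.4% in each of two replicates, 3 SD over the compound average; inconclusive = above 8.4% inhibition in only one replicate; inactive = 8.4% inhibition or less in each replicate.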
Assays:
[1] = OD615 S. cerevisiae growth inhibition, permissive medium, pilot counter-assay, permissive growth control for S. cerevisiae lifespan shortening project (AID 705;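 active = growth inhibition above 25% in both replicates, a cutoff set 3 SD above the mean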); settings: OD615, 24 h, at 10 µM, stronger effect = higher value
Procedure, shortened: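 System – S. cerevisiae with engineered DeaD lifespan system · Buffer or medium – SC raffinose/galactose permissive medium · Schedule – cells pre-grown 4 h, then 24 h compound exposure, 30 °C humidified · Technique – culture turbidity as optical density at 615 nm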

[2] = Restrictive medium S. cerevisiae growth inhibition, OD615, pilot screen of yeast lifespan reduction project, restrictive growth control (AID 706;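 active = growth inhibition above a set limit, 3 SD over mean compound inhibition, in both replicates, cut at about 43% in these data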;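 also: modified DeaD lifespan yeast strain shifted to restrictive glucose medium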); settings: OD615, 48 h, at 10 µM, stronger effect = higher value
Procedure, shortened: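 Material: engineered S. cerevisiae DeaD strain / Medium: glucose-based CSMM-D restrictive medium / Compound: single dose of 10 µM compound final, 0.25% DMSO / Timing: 4 h pre-incubation, 48 h exposure at 30 °C / Technique: OD615 absorbance reading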

[3] = viability gain of MRP-1-high H69AR cells under doxorubicin, pilot screen, MRP-1 activator project, CellTiter-Glo, duplicate (AID 807;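 active = viability increase at or above a cutoff of the median across tested compounds plus 3 SD, cut at about 8.5% in these data, passing the limit was not always enough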;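 also: compound pretreatment 18-22 h then 72 h combined with doxorubicin; 0% = doxorubicin alone and 100% = vehicle without doxorubicin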); settings: H69AR viability with doxorubicin, CellTiter-Glo luminescence; at 10 µM; stronger effect = higher value
[4] = growth suppression of beta-catenin knockout HCT116, pilot screen, human colon tumor cells (AID 823;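 active = cell viability at or below a set limit in both duplicate runs, the limit being the all-compound median minus 4 SD, cut at about 23% in these data, passing the limit was not always enough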;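 also: 0% = wells killed by 20 µM Hyamine and 100% = untreated DMSO cell wells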); settings: CellTiter-Glo, 60 h, at 10 µM, stronger effect = lower value
[5] = growth suppression of PTEN-deleted HCT116, pilot screen, cell-based, HCT116 clonal line, CellTiter-Glo (AID 824;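 active = viability at or below 27.92% in each of two runs, the all-compound median minus 4 SD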;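 also: 0% = 20 µM Hyamine control and 100% = vehicle cell control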); settings: 60 h, at 10 µM, stronger effect = lower value
[6] = inhibitors of the yeast RAM network, pilot screen, dse1pr::URA3 reporter, 5-FOA selection (AID 869;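 active = inhibition over a set limit, the all-compound mean plus 3 SD, in both replicate runs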;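 also: 0% = DMSO wells with no growth and 100% = 10 µM 1-NA-PP1 with full growth; RAM network block rescues cells from 5-FOA so hits raise OD615 growth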); settings: S. cerevisiae dse1pr::URA3 5-FOA growth, OD615, 2 d; at 10 µM; stronger effect = higher value; strain carries analog-sensitive mutant Cbk1 kinase
[7] = RAM signaling pathway blockade in yeast – S. cerevisiae, Pdr1DBD-CYC8 efflux-inhibited sensitized strain, primary screen (AID 1298);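 also: 0% = DMSO untreated cells without growth and 100% = 10 µM 1-NA-PP1 full growth; higher means more yeast growth rescued from 5-FOA killing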; settings: S. cerevisiae cbk1-as DSE1-URA3 strain, 5-FOA growth OD615, 2 d; at 50 µM; stronger effect = higher value

CCn1c(=O)c2cc(C(=O)N3CCOCC3)sc2c2ccccc21
inactive: growth inhibition [1] -8.55% | growth inhibition [2] -14.5% | viability increase [3] -3.34% | viability [4] 102% | viability [5] 87.3% | inhibition [6] 0.84% | RAM network inhibition [7] 2.72%

Cc1ccc2nc(NC(=O)c3ccc(Cl)s3)sc2c1
inactive: growth inhibition [1] -17.2% | growth inhibition [2] -14.8% | viability increase [3] -6.45% | viability [4] 64.5% | viability [5] 63% | inhibition [6] 1.35% | RAM network inhibition [7] 2.06%

Cc1cccc(C(=O)Nc2cc(=O)n(C)c(=O)n2C)c1
inactive: growth inhibition [1] -14.2% | growth inhibition [2] -21.9% | viability increase [3] -0.85% | viability [4] 105% | viability [5] 92.4% | inhibition [6] 0.905% | RAM network inhibition [7] 1.04%

COc1ccc(OC)c2c1CC(C)(C)NC2=O
inactive: growth inhibition [1] 0.615% | growth inhibition [2] 7.13% | viability increase [3] -0.54% | viability [4] 88.3% | viability [5] 96.9% | inhibition [6] 1.83% | RAM network inhibition [7] 3.75%

N#Cc1ccccc1Cn1c(=O)n(-c2ccc(CC(=O)NCc3ccco3)cc2)c(=O)c2sccc21
inactive: growth inhibition [1] -3.44% | growth inhibition [2] 3.28% | viability increase [3] -1.7% | viability [4] 97.8% | viability [5] 99.6% | inhibition [6] 2.13% | RAM network inhibition [7] 4.46%

CCOc1ccc(N(CC(=O)NCC(C)C)S(C)(=O)=O)cc1
inactive: growth inhibition [1] 6.66% | growth inhibition [2] -4.28% | viability increase [3] -0.04% | viability [4] 98% | viability [5] 102% | inhibition [6] 0.96% | RAM network inhibition [7] 1.12%

COc1ccc(C2=NOC(C(=O)N3CCN(c4ccccc4OC)CC3)C2)cc1 (stereo not drawn)
inactive: growth inhibition [1] -7.36% | growth inhibition [2] 0.135% | viability increase [3] 2.8% | viability [4] 99.9% | viability [5] 88.5% | inhibition [6] 2.17% | RAM network inhibition [7] 4.09%

CC(=O)c1c(C)[nH]c(C(=O)N2c3ccccc3CC2C)c1C (stereo not drawn)
inactive: growth inhibition [1] -1.11% | growth inhibition [2] 3.09% | viability increase [3] -0.41% | viability [4] 92.3% | viability [5] 92.6% | inhibition [6] 0.755% | RAM network inhibition [7] 3.82%

Cc1ccc(C)c(NC(=O)CS(=O)(=O)c2c[nH]c3ccccc23)c1
inactive: growth inhibition [1] -9.01% | growth inhibition [2] -31.9% | viability increase [3] -2.95% | viability [4] 96.5% | viability [5] 93.5% | inhibition [6] 2.13% | RAM network inhibition [7] -0.27%

CC(C)Sc1oc(-c2ccco2)nc1S(=O)(=O)c1ccc(F)cc1
inactive: growth inhibition [1] -5.61% | growth inhibition [2] -0.07% | viability increase [3] -2.29% | viability [4] 94% | viability [5] 89.8% | inhibition [6] 1.54% | RAM network inhibition [7] 6.36%

COc1ccc(C2CC(=O)C3=C(C2)NC(C)=C(C#N)C3c2ccc(N(C)C)cc2)cc1 (stereo not drawn)
inactive: growth inhibition [1] -6.35% | growth inhibition [2] 7.55% | viability increase [3] 0.06% | viability [4] 78.5% | viability [5] 75.8% | inhibition [6] 2.72% | RAM network inhibition [7] 5.79%

CC(C)(C)C1CCc2c(sc(NC(=O)c3cc(C4CC4)on3)c2C#N)C1 (stereo not drawn)
inactive: growth inhibition [1] -2.48% | growth inhibition [2] -5.6% | viability increase [3] -1.27% | viability [4] 96.8% | viability [5] 90.5% | inhibition [6] 3.56% | RAM network inhibition [7] 2.83%

CCCCNC(=O)CS(=O)Cc1nc(-c2cccc(Cl)c2)oc1C (stereo not drawn)
inactive: growth inhibition [1] -2.86% | growth inhibition [2] 11.4% | viability increase [3] -0.78% | viability [4] 92.2% | viability [5] 97.3% | inhibition [6] 0.705% | RAM network inhibition [7] 6.02%

C=C(C)Cn1c(NCCC)nc2c1c(=O)n(C)c(=O)n2C
inactive: growth inhibition [1] -9.8% | growth inhibition [2] -3.75% | viability increase [3] -0.51% | viability [4] 98% | viability [5] 95.2% | inhibition [6] 2.74% | RAM network inhibition [7] 1.36%

COCCCN(C(=O)Cn1ncc2c(=O)oc3ccc(C)cc3c21)C(C)c1ccncc1 (stereo not drawn)
inactive: growth inhibition [1] -16% | growth inhibition [2] -27.4% | viability increase [3] -1.85% | viability [4] 103% | viability [5] 98.3% | inhibition [6] 1.15% | RAM network inhibition [7] 0.85%

Cn1c(=O)c2nc(-c3ccc(Cl)cc3Cl)oc2c2ccccc21
inactive: growth inhibition [1] -12.5% | growth inhibition [2] -0.105% | viability increase [3] -3.1% | viability [4] 81.1% | viability [5] 77.6% | inhibition [6] 2.31% | RAM network inhibition [7] 3.74%

CCCCOc1cccc(C2(C(=O)O)CCCC2)c1
inactive: growth inhibition [1] -6.28% | growth inhibition [2] 4.47% | viability increase [3] -1.49% | viability [4] 99% | viability [5] 94.5% | inhibition [6] 1.21% | RAM network inhibition [7] 4.01%

CCOc1cccc(=O)c2c(C)n(CC3CCCO3)c(C)c12 (stereo not drawn)
inactive: growth inhibition [1] -3.19% | growth inhibition [2] -1.17% | viability increase [3] -2.8% | viability [4] 92.5% | viability [5] 90.4% | inhibition [6] 0.73% | RAM network inhibition [7] -1.39%

Oc1cnn(-c2ccccc2)c1
inactive: growth inhibition [1] -0.88% | growth inhibition [2] 3.54% | viability increase [3] -5.6% | viability [4] 92.8% | viability [5] 94.3% | inhibition [6] 0.91% | RAM network inhibition [7] -0.83%

O=C(c1ccc(-c2ccccc2)cc1)N1CCCC1
inactive: growth inhibition [1] 0.63% | growth inhibition [2] -4.7% | viability increase [3] 0.06% | viability [4] 94.9% | viability [5] 98.8% | inhibition [6] 0.02% | RAM network inhibition [7] 10.3%

COc1ccc(-n2c(SCC(=O)Nc3ccccc3)nc3c(c2=O)SCC3)cc1
inactive: growth inhibition [1] -1.34% | growth inhibition [2] 0.23% | viability increase [3] 3.8% | viability [4] 101% | viability [5] 96% | inhibition [6] 0.755% | RAM network inhibition [7] 9.27%

CCn1ccnc1C(O)c1cccc(OC)c1OC (stereo not drawn)
inactive: growth inhibition [1] -8.24% | growth inhibition [2] -3.01% | viability increase [3] -0.74% | viability [4] 108% | viability [5] 96.3% | inhibition [6] 2.75% | RAM network inhibition [7] 3.57%

COC(=O)C1C(C(C)C)N(c2ccccc2)OC1(C)O (stereo not drawn)
inactive: growth inhibition [1] -11.8% | growth inhibition [2] -7.98% | viability increase [3] -4.25% | viability [4] 103% | viability [5] 96.9% | inhibition [6] 0.93% | RAM network inhibition [7] 1.66%

CCOC(=O)Cn1c(=O)oc2cc(S(=O)(=O)N3CCN(c4ccccn4)CC3)ccc21
inactive: growth inhibition [1] 10.4% | growth inhibition [2] 6.56% | viability increase [3] -2.64% | viability [4] 96.3% | viability [5] 99.5% | inhibition [6] 0.75% | RAM network inhibition [7] 3.64%
